According to ChEMBL document CHEMBL1926651, “Design, synthesis, antiviral and cytostatic evaluation of novel isoxazolidine nucleotide analogues with a 1,2,3-triazole linker” (Eur J Med Chem, 2012):
Active and inactive are the calls of the source. The calls are words filed in the database; no cut-off is given here.

Legend:
MDCK = assay: Cytotoxicity against MDCK cells assessed as change in cell morphology up to 100 uM; assay type: cell-based, Canis lupus familiaris; conditions: dog
Procedure, shortened: (§1)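 Uninfected host-cell cultures were examined under the microscope. MCC was taken as the lowest compound concentration producing a detectable alteration of normal cell morphology, assessed at concentrations up to 100 μM.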

HeLa [1] = assay: Cytotoxicity against human HeLa cells assessed as change in cell morphology up to 100 uM; assay type: cell-based; procedure, shortened: as §1
Coxsackievirus B4 [2] = assay: Antiviral activity against Coxsackievirus B4 infected in human HeLa cells assessed as inhibition of viral plaque formation at 250 uM; assay type: functional, organism-based
Procedure, shortened: (§2)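 Confluent host cell monolayers were inoculated with 100 CCID50 of virus in the presence of test compound at serial dilutions (250, 50, 10, … μM). Viral cytopathicity was scored once it reached completion in untreated virus-infected controls.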

HEL [3] = assay: Cytotoxicity against human HEL cells 3 days by coulter counting; assay type: functional; conditions: 72 h
Procedure, shortened: (§3)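 Cells were suspended at 300,000–500,000 cells/mL and added 1:1 to compound dilutions. Incubation was at 37 °C, 2 days for L1210 and 3 days for CEM, HeLa and HEL. Cells were counted with a Coulter counter. CC50 is the concentration inhibiting cell proliferation by 50%.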

CCRF-CEM = assay: Cytotoxicity against human CEM cells 3 days by coulter counting; assay type: functional; conditions: 72 h; procedure, shortened: as §3
[4] = test system: Vesicular stomatitis virus; assay: Antiviral activity against Vesicular stomatitis virus infected in human HEL cells assessed as inhibition of viral plaque formation at 250 uM; assay type: functional, organism-based; procedure, shortened: as §2
Vero = assay: Cytotoxicity against african green monkey Vero cells assessed as change in cell morphology up to 100 uM; assay type: cell-based; conditions: chlorocebus sabaeus; procedure, shortened: as §1
[5] = test system: Human immunodeficiency virus 1; assay: Antiviral activity against Human immunodeficiency virus 1 infected in human CEM cells assessed as inhibition of virus-induced giant cell formation after 4 days by microscopic analysis; assay type: functional, organism-based; conditions: CCRF-CEM
Procedure, shortened: (§4)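 CEM cells at about 3 × 10⁵ cells/cm³ were infected with 100 CCID50/mL of HIV-1(IIIB) or HIV-2(ROD), then seeded into wells holding test compound dilutions. After 4 days at 37 °C, virus-induced giant cell formation was scored microscopically.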

L1210 = assay: Cytotoxicity against mouse L1210 cells 2 days by coulter counting; assay type: functional; conditions: L1210, 48 h; procedure, shortened: as §3
Felid alphaherpesvirus 1 = assay: Antiviral activity against Felid herpesvirus 1 infected in CrFK cells assessed as inhibition of viral plaque formation at 250 uM; assay type: functional, organism-based; procedure, shortened: as §2
[6] = test system: Respiratory syncytial virus; assay: Antiviral activity against Respiratory syncytial virus infected in human HeLa cells assessed as inhibition of viral plaque formation at 250 uM; assay type: functional, organism-based; procedure, shortened: as §2
Human betaherpesvirus 5 [7] = assay: Antiviral activity against Human cytomegalovirus Davis infected in human HEL cells assessed as inhibition of viral plaque formation at 250 uM; assay type: functional, organism-based
[8] = test system: Vesicular stomatitis virus; assay: Antiviral activity against Vesicular stomatitis virus infected in human Hela cells assessed as inhibition of viral plaque formation at 250 uM; assay type: functional, organism-based
Human alphaherpesvirus 1 [9] = assay: Antiviral activity against Herpes simplex virus 1 KOS infected in human HEL cells assessed as inhibition of viral plaque formation at 250 uM; assay type: functional, organism-based; procedure, shortened: as §2
[10] = Cytotoxicity against CRFK cells assessed as change in cell morphology up to 100 uM; assay type: cell-based, Felis catus; conditions: cat; procedure, shortened: as §1
Punta Toro virus = assay: Antiviral activity against Punta Toro virus infected in african green monkey Vero cells assessed as inhibition of viral plaque formation at 250 uM; assay type: functional, organism-based
Human alphaherpesvirus 2 = assay: Antiviral activity against Herpes simplex virus 2 G infected in human HEL cells assessed as inhibition of viral plaque formation at 250 uM; assay type: functional, organism-based; conditions: strain G
HeLa [11] = assay: Cytotoxicity against human HeLa cells 3 days by coulter counting; assay type: functional; conditions: 72 h; procedure, shortened: as §3
Human alphaherpesvirus 3 [12] = assay: Antiviral activity against thymidine kinase-deficient Varicella Zoster virus 07/1 infected in human HEL cells assessed as inhibition of viral plaque formation at 250 uM; assay type: functional, organism-based
Coxsackievirus B4 [13] = assay: Antiviral activity against Coxsackievirus B4 infected in african green monkey Vero cells assessed as inhibition of viral plaque formation at 250 uM; assay type: functional, organism-based; procedure, shortened: as §2
Sindbis virus = assay: Antiviral activity against Sindbis virus infected in african green monkey Vero cells assessed as inhibition of viral plaque formation at 250 uM; assay type: functional, organism-based; procedure, shortened: as §2
HEL [14] = assay: Cytotoxicity against human HEL cells assessed as change in cell morphology up to 100 uM; assay type: cell-based; procedure, shortened: as §1
Human betaherpesvirus 5 [15] = assay: Antiviral activity against Human cytomegalovirus AD169 infected in human HEL cells assessed as inhibition of viral plaque formation at 250 uM; assay type: functional, organism-based
Feline coronavirus = assay: Antiviral activity against Feline coronavirus infected in CrFK cells assessed as inhibition of viral plaque formation at 250 uM; assay type: functional, organism-based; procedure, shortened: as §2
[16] = test system: Human immunodeficiency virus 2; assay: Antiviral activity against Human immunodeficiency virus 2 infected in human CEM cells assessed as inhibition of virus-induced giant cell formation after 4 days by microscopic analysis; assay type: functional, organism-based; conditions: CCRF-CEM; procedure, shortened: as §4
Human respirovirus 3 = assay: Antiviral activity against Parainfluenza-3 virus infected in african green monkey Vero cells assessed as inhibition of viral plaque formation at 250 uM; assay type: functional, organism-based; procedure, shortened: as §2
[17] = test system: Mammalian orthoreovirus 1; assay: Antiviral activity against Reovirus-1 infected in african green monkey Vero cells assessed as inhibition of viral plaque formation at 250 uM; assay type: functional, organism-based; procedure, shortened: as §2
Human alphaherpesvirus 1 [18] = assay: Antiviral activity against thymidine kinase-deficient acv-resistant Herpes simplex virus 1 KOS infected in human HEL cells assessed as inhibition of viral plaque formation at 250 uM; assay type: functional, organism-based
Vaccinia virus = assay: Antiviral activity against Vaccinia virus infected in human HEL cells assessed as inhibition of viral plaque formation at 250 uM; assay type: functional, organism-based; conditions: Orthopoxvirus vaccinia; procedure, shortened: as §2
Human alphaherpesvirus 3 [19] = assay: Antiviral activity against thymidine kinase-positive Varicella Zoster virus Oka infected in human HEL cells assessed as inhibition of viral plaque formation at 250 uM; assay type: functional, cell-based; conditions: strain Oka vaccine

| Compound | Activity (MDCK) | Activity (HeLa [1]) | Activity (Coxsackievirus B4 [2]) | CC50 (HEL [3]) [µM] | CC50 (CCRF-CEM) [µM] | Activity [4] | Activity (Vero) | Activity [5] | CC50 (L1210) [µM] | Activity (Felid alphaherpesvirus 1) | Activity [6] | Activity (Human betaherpesvirus 5 [7]) | Activity [8] | Activity (Human alphaherpesvirus 1 [9]) | Activity [10] | Activity (Punta Toro virus) | Activity (Human alphaherpesvirus 2) | CC50 (HeLa [11]) [µM] | Activity (Human alphaherpesvirus 3 [12]) | Activity (Coxsackievirus B4 [13]) | other results |
| --- | --- | --- | --- | --- | --- | --- | --- | --- | --- | --- | --- | --- | --- | --- | --- | --- | --- | --- | --- | --- | --- |
| CCOP(=O)(OCC)[C@@H]1C[C@H](n2cc(-c3ccccc3F)nn2)ON1C (relative stereo) | Non-toxic | Non-toxic | inactive | 41 | > 250 | inactive | Non-toxic | inactive | 122 | inactive | inactive | inactive | inactive | inactive | Non-toxic | inactive | inactive | 247 | inactive | inactive | Activity (Sindbis virus): inactive; Activity (HEL [14]): Non-toxic; Activity (Human betaherpesvirus 5 [15]): inactive; Activity (Feline coronavirus): inactive; Activity [16]: inactive; Activity (Human respirovirus 3): inactive; Activity [17]: inactive; Activity (Human alphaherpesvirus 1 [18]): inactive; Activity (Vaccinia virus): inactive; Activity (Human alphaherpesvirus 3 [19]): inactive |
| CCOP(=O)(OCC)[C@@H]1C[C@@H](n2cc(-c3ccc(F)cc3F)nn2)ON1C (racemic) | Non-toxic | Non-toxic | inactive | 59 | ≥ 250 | inactive | Non-toxic | inactive | 131 | inactive | inactive | inactive | inactive | inactive | Non-toxic | inactive | inactive | 162 | inactive | inactive | Activity (Sindbis virus): inactive; Activity (HEL [14]): Non-toxic; Activity (Human betaherpesvirus 5 [15]): inactive; Activity (Feline coronavirus): inactive; Activity [16]: inactive; Activity (Human respirovirus 3): inactive; Activity [17]: inactive; Activity (Human alphaherpesvirus 1 [18]): inactive; Activity (Vaccinia virus): inactive; Activity (Human alphaherpesvirus 3 [19]): inactive |
| CCOP(=O)(OCC)[C@@H]1C[C@@H](n2cc(-c3ccccn3)nn2)ON1C (racemic) | Non-toxic | Non-toxic | inactive | 62 | > 250 | inactive | Non-toxic | inactive | ≥ 250 | inactive | inactive | inactive | inactive | inactive | Non-toxic | inactive | inactive | > 250 | inactive | inactive | Activity (Sindbis virus): inactive; Activity (HEL [14]): Non-toxic; Activity (Human betaherpesvirus 5 [15]): inactive; Activity (Feline coronavirus): inactive; Activity [16]: inactive; Activity (Human respirovirus 3): inactive; Activity [17]: inactive; Activity (Human alphaherpesvirus 1 [18]): inactive; Activity (Vaccinia virus): inactive; Activity (Human alphaherpesvirus 3 [19]): inactive |
